MrgX1 antagonist: human MrgX1 receptor antagonism, primary screen. B-score at 10 µM. actives 1.3% (n = 310,000). MRGX1-HEK293 calcium flux, Fluo-4, BAM8-22 antagonism; stronger effect = lower value;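 active = calcium-response B-score plate-corrected more than 3 library SD below zero, starting fluorescence within 5 deviations, no agonist response on first addition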;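 also: peak minus trough fluorescence over baseline after final BAM8-22 challenge near maximal dose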
Target sequence (Q96LB2 whole entry, looked up): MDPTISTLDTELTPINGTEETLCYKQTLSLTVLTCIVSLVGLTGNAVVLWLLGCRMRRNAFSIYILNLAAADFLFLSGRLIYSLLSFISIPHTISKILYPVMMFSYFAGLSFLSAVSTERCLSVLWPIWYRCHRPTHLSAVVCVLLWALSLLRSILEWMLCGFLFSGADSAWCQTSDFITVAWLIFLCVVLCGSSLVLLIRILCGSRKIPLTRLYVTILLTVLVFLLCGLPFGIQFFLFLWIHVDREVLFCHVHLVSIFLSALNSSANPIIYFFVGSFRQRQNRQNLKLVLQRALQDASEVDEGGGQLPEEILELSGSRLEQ
MrgX1 ag: activates human MrgX1 receptor signaling. Q96LB2. MrgX1-HEK293 cells, Fluo-4 calcium fluorescence, agonist mode; stronger effect = higher value. B-score at 10 µM. actives 0.44% (n = 310,000). AID 588627;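 active = calcium response B-score plate-corrected fluorescence ratio at least 3 library SD, with starting fluorescence B-score inside 5 SD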
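Material: MrgX1-expressing HEK293 cells / Dosing: compound as first of three additions / Incubation: overnight seeding, then 1 h dark dye loading / Signal: Fluo-4 NW calcium fluorescence / Evaluation: B-scored fluorescence response ratio / Benchmarks: positive and negative control wells on each plate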
MrgX1 allo act: allosterically activates human MrgX1 receptor signaling | B-score at 10 µM | AID 588675 | MrgX1-HEK293, Fluo-4 calcium flux, FDSS; stronger effect = higher value | actives 0.63% (n = 310,000);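 active = plate-corrected calcium response at least 3 library SD above typical, normal starting fluorescence, not activating the receptor alone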;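 also: compound read alongside a low EC10 to EC30 dose of BAM8-22 agonist; peak minus trough fluorescence over baseline measured at the second addition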
RGS4 inh: inhibitors of human RGS4 | B-score at 10 µM | actives 0.45% (n = 310,000) | HEK293 M3R/RGS4 inducible, Fluo-4 calcium flux; stronger effect = higher value; triggered by carbachol at its EC20;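 active = B-score, a plate-corrected calcium signal, over three deviations above library mean, with baseline fluorescence within five deviations of library mean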;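 also: RGS4 expression induced by doxycycline in cells with stable M3 receptor; B-score is computed from the integrated fluorescence ratio over baseline after carbachol; higher B-score means a larger calcium signal and so more RGS4 inhibition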
Target sequence (P49798 whole entry, looked up): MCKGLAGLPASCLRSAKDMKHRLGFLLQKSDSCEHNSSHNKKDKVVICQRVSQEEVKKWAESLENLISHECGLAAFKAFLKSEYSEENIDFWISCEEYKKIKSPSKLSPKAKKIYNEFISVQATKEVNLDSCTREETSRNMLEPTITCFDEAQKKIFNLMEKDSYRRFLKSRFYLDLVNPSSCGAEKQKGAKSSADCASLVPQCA
RGS4 act: potentiators or activators of RGS4; HEK293 M3R/inducible RGS4, carbachol calcium flux Fluo4; stronger effect = lower value; B-score at 10 µM; actives 0.92% (n = 310,000); AID 463111;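 active = B-score of the integrated calcium signal more than 4 SD below the library mean, with starting fluorescence not abnormally high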;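 also: negative B-score means reduced calcium response which marks RGS4 activation or potentiation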
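System: HEK293 FlpIn-TREx cells, stable M3R, doxycycline-inducible RGS4. Timing: overnight RGS4 induction, 30 min dye load 37 °C, 20 min compound RT. Also added: carbachol, ECmax concentration. Measured by: Fluo4 fluorescence kinetic imaging of calcium. Evaluation: integrated calcium ratio converted to B score.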
An asterisk follows results filed as active; i = inactive; · = not tested or not shown. This is a sample that favours compounds with a hit; in the whole collection about 3.5% have one here.

SMILES | MrgX1 antagonist | MrgX1 ag | MrgX1 allo act | RGS4 inh | RGS4 act
Cc1ccc(-n2nc3ccc(NC(=O)/C=C/c4ccco4)cc3n2)cc1 | -6.3* | i | i | i | i
O=C(C1CCN(Cc2ccc(Cl)cc2)CC1)N1CCN(C(c2ccccc2)c2ccccc2)CC1 | i | i | i | i | -8*
CC(C)=CCc1c2c(c3occ(-c4ccc(O)cc4)c(=O)c3c1O)C=CC(C)(C)O2 | i | i | i | i | i
O=S(=O)(c1ccc(-c2ccon2)s1)N1CCN(c2ccncc2)CC1 | i | 53* | i | i | i
CCOC(=O)C1=C(C)N(c2ccc(C)cc2)C(=O)/C1=C\c1ccc(O)c(OC)c1 | i | i | i | i | i
CC1CCCN(C(=O)Cc2cn(Cc3cccc(Cl)c3)c3ccccc23)C1 (stereo not given) | i | i | i | i | -7.4*
CCn1c(/C=C/c2ccc(O)cc2)nc2ccccc2c1=O | i | i | i | i | i
O=C(CCl)N(Cc1cc(=O)[nH]c2ccccc12)c1ccccc1 | i | i | i | i | i
Cc1ccccc1C(=O)Nc1cc(NC(=O)c2ccccc2C)cc(C(=O)O)c1 | i | i | i | i | i
Cc1cccc(NS(=O)(=O)c2ccc(C)c(C(=O)OCC(=O)Nc3cc(C)on3)c2)c1 | i | i | i | i | i
Cc1c(N=Cc2c(O)n(C)c(=O)c3ccccc23)c(=O)n(-c2ccccc2)n1C | i | i | i | i | -7.2*
O=c1cc(-c2ccccc2)c2cc(Cl)c(O)c(CN3CCOCC3)c2o1 | i | i | 9.8* | i | i
Cc1ccc(C(=O)N/C(=C/c2ccc(-c3ccc([N+](=O)[O-])cc3)o2)C(=O)NCCCN(C)C)cc1 | i | 45* | i | i | i
CCC(C(=O)NCc1ccco1)N(C(=O)CNS(=O)(=O)c1ccccc1)C1CCCCC1 (stereo not given) | i | i | i | i | i
CCOC(=O)C[C@H]1c2ccc(C(F)(F)F)cc2S(=O)(=O)N1C(C)C | i | i | i | i | i
Cc1ccccc1NC(=O)CSc1ccc(-c2ccc(-n3cccn3)cc2)nn1 | i | i | i | i | i
COc1ccc(-c2ccc(C3C(C#N)=C(N)Oc4n[nH]c(C)c43)o2)cc1 (stereo not given) | i | 55* | i | i | i
CCOc1ccc(C(=O)Nc2ccc(NC(=O)c3cccs3)cc2)cc1[N+](=O)[O-] | -7.3* | i | i | i | i
O=C(ON=C1CCN(S(=O)(=O)c2ccccc2)CC1)c1ccc(F)cc1 | -6.1* | i | i | i | i
C/C(Cl)=C/CSc1nn2c(=O)c3ccccc3nc2s1 | i | i | 7.8* | i | i
CNC(=O)c1ccccc1Nc1ccc(SC(F)F)cc1 | i | i | i | i | i
CC#CC#Cc1cccc(=O)o1 | i | i | i | i | i
COc1ccc(Cl)cc1C(=O)OCC(=O)N(C)CC(=O)Nc1ccc(F)cc1 | i | i | i | i | i
Cc1nn(C)c(C(=O)N/N=C/c2cccnc2)c1Br | i | i | i | i | i
COc1ccc(C2=C/C(=C/c3cccnc3)C(=O)O2)cc1OC | i | i | i | i | i
SMILES | MrgX1 antagonist | MrgX1 ag | MrgX1 allo act | RGS4 inh | RGS4 act
CC(C)CCC(CC(C)O)c1n[nH]c(=S)n1-c1ccccc1 (stereo not given) | -4.9* | i | i | i | i
CC(C)(C)n1nnnc1C(c1ccccc1F)N(Cc1ccco1)CC1CCCO1 (stereo not given) | i | i | i | i | i
COc1c(O)c(=O)n2c3ccccc3c3ccnc1c32 | i | i | 37* | i | i
O=C(c1ccc2[nH]c(=O)c(=O)[nH]c2c1)N1CCc2ccccc21 | i | i | i | i | i
O=C(c1ccccc1[N+](=O)[O-])N1CC2C3C=CC(C3)C2C1 (stereo not given) | i | i | i | i | -7.1*
CCCC(CCC(=O)NC1CCCCC1)C(=O)O (stereo not given) | i | i | i | i | i
CCN(CCCC(=O)c1ccc(F)cc1)CCc1ccccc1 | i | i | i | i | -7.1*
COC(=O)/C(=C/c1cn(C)c2ccccc12)[N+](=O)[O-] | · | · | · | 12* | i
Cc1ccc(C2=CC(C)(c3ccc(C)cc3)Nc3nc(C(F)(F)F)nn32)cc1 (stereo not given) | i | i | i | i | -7*
COc1ccccc1NS(=O)(=O)c1cc(C(=O)NCC(c2ccco2)N(C)C)ccc1C (stereo not given) | i | i | i | i | i
Cc1ccc(C(=O)NN2CCOCC2)cc1 | -5* | i | i | i | i
O=C(c1ccc(OC2CCN(CCCc3ccccc3)CC2)cc1)N1CCCC1 | i | i | i | i | -7.4*
COc1ccc(OC)c(/C=C2\SC(=S)N(C(C(=O)O)c3ccccc3)C2=O)c1 (stereo not given) | i | 53* | i | i | i
COc1cc(/C=C2\SC(=N)N(c3ccc(F)cc3)C2=O)ccc1O | -4.9* | i | i | i | i
CCOC(=O)c1ccc(Oc2cc(C)nc(Cl)n2)cc1 | i | i | i | i | i
CCC(C)(C)NC(=O)C(c1cccc(OC)c1OC)N(CCC(C)C)C(=O)CCC(=O)Nc1cc(C)on1 (stereo not given) | i | i | i | i | i
Cc1ccc(NC(=O)CCC(=O)c2cccs2)cc1F | i | i | i | i | i
Cc1c(OCC(=O)N2C[C@H]3C[C@@H](C2)c2cccc(=O)n2C3)ccc2c3c(c(=O)oc12)CCCC3 | i | i | i | i | -7.1*
Cc1c(C(=O)Oc2cc(N)n(S(C)(=O)=O)n2)cccc1[N+](=O)[O-] | i | i | 6.7* | i | i
COc1ccc(C(=O)NNC(=S)NC(=O)c2ccc(Cl)cc2)cc1 | i | 122* | i | i | -8*
Cc1cccc(NC(=S)NCC(C)CSc2ccc(Cl)cc2)c1 (stereo not given) | -6.4* | i | i | i | i
CCOC(=O)CC1C(=O)NCCN1c1nc2ccc(C)cn2c(=O)c1/C=C1\SC(=S)N(CC(C)C)C1=O (stereo not given) | i | 103* | i | i | i
CC(C)(C)OC(=O)Nc1ncnc2c1ncn2C1OC(CO)C2OC(C)(C)OC21 (stereo not given) | i | i | i | i | i
Cc1ccc(-n2c3nc(=O)n(C)c(=O)c-3cc3ccccc32)cc1 | i | i | i | i | -8*
CCOc1ccc(CO/N=C/c2c(C)[nH]c(=O)[nH]c2=O)cc1 | i | i | i | i | i
CCN(CC)c1ccc(NC(=O)COc2ccc(N(C)S(=O)(=O)c3cccs3)cc2)cc1 | i | i | 7.9* | i | i
O=C(c1ccco1)N1N=C(c2cccs2)CC1c1cc([N+](=O)[O-])ccc1O (stereo not given) | i | i | 7.1* | i | i
